# Measured values: ChEMBL document CHEMBL1157688, “Novel tumor-targeted RGD peptide-camptothecin conjugates: synthesis and biological evaluation” (Bioorg Med Chem, 2010)
# Experiments:
# Integrin alpha-V/beta-3 [1] = target: T1, Integrin alpha-V/beta-3 (Homo sapiens, UniProt P05106+P06756); experiment: Displacement of [125I]echistatin from integrin alphaVbeta3 receptor after 3 hrs by gamma counting; format: protein-complex assay
# Target sequence in this assay (P05106 27-788 limits assumed): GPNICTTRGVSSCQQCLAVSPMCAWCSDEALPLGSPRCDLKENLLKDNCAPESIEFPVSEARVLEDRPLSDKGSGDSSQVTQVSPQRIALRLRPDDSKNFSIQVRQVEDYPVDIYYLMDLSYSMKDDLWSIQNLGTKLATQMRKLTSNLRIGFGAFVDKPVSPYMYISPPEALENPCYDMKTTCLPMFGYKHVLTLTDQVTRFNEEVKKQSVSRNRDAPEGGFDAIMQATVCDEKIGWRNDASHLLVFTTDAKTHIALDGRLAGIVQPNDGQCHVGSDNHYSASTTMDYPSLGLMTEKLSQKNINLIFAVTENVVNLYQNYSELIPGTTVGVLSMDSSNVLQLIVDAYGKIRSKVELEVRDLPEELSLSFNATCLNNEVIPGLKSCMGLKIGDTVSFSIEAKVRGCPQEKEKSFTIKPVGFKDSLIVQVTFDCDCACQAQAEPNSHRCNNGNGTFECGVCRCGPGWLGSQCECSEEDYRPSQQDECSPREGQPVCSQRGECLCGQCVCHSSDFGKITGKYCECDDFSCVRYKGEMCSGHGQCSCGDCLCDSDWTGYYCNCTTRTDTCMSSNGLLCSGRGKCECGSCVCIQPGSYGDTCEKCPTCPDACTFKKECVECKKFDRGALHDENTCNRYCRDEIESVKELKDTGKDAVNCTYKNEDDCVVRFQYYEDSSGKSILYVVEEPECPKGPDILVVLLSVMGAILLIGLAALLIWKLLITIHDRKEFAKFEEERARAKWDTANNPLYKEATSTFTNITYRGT
# Target sequence in this assay (P06756 31-889 limits assumed): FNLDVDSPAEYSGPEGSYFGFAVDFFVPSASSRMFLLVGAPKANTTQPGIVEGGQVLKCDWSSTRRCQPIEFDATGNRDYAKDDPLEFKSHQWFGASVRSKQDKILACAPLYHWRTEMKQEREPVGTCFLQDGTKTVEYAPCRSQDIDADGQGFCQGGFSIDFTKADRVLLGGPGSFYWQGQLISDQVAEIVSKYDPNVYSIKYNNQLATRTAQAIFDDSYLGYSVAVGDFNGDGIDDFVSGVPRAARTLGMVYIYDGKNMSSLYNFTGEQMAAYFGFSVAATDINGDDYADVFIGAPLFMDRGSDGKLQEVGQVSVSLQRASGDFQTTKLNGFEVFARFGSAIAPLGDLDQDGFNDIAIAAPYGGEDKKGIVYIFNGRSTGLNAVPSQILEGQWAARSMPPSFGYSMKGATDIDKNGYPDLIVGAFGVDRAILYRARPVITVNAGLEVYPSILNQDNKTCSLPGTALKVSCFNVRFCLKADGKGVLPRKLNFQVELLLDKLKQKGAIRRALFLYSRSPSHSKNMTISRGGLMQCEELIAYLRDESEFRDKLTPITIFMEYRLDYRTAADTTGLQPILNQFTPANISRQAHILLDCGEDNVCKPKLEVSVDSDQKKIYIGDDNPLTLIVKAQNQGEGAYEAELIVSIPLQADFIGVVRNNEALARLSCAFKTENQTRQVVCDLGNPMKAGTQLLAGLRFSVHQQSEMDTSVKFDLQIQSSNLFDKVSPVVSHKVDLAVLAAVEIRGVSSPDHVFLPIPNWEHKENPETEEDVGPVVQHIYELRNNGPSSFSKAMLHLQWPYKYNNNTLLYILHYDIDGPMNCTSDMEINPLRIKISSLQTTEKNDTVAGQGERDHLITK
# Target sequence in this assay (P06756 891-1048 limits assumed): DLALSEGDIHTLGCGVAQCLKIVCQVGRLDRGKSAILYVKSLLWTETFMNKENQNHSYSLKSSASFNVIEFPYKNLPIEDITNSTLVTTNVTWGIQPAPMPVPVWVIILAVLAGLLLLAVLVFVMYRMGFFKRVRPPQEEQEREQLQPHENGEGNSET
# PC-3 = experiment: Cytotoxicity against human PC3 cells after 72 hrs by sulforhodamine B assay; format: functional, cell-based; conditions: PC-3, 72 h
# Outline: (§1)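 Tumor cells were seeded in 96-well plates and exposed the next day to a range of drug concentrations for 72 h. Surviving cells were quantified by sulforhodamine B staining, and IC50 ± SD was derived by curve fitting.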
# Integrin alpha-V/beta-5 [2] = target: T2, Integrin alpha-V/beta-5 (Homo sapiens, UniProt P06756+P18084); experiment: Displacement of [125I]echistatin from integrin alphaVbeta5 receptor after 3 hrs by gamma counting; format: protein-complex assay
# Target sequence in this assay (P06756 31-889 limits assumed): as the sequence (P06756 31-889 limits assumed) above
# Target sequence in this assay (P06756 891-1048 limits assumed): as the sequence (P06756 891-1048 limits assumed) above
# Target sequence in this assay (P18084 24-799 limits assumed): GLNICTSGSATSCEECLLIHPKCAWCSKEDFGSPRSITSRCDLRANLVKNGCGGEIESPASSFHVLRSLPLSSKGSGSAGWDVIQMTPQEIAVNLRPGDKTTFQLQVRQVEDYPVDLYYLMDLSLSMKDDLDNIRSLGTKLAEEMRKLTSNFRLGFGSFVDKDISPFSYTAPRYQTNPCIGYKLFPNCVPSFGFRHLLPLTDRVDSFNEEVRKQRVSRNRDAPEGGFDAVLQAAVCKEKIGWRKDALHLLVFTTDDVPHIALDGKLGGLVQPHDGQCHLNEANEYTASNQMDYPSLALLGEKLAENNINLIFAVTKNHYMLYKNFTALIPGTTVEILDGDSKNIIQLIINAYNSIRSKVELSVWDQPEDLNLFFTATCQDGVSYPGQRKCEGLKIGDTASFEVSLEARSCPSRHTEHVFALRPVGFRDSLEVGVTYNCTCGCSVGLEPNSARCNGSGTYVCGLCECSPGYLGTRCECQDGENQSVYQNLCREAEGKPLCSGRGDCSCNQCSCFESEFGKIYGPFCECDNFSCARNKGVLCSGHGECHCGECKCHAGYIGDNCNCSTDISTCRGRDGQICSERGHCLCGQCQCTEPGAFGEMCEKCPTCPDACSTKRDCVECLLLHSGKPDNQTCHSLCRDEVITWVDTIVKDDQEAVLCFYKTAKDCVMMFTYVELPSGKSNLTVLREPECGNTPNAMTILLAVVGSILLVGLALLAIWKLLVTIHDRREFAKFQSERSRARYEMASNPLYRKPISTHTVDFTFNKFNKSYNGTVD
# Integrin alpha-V/beta-5 [3] = target: T2, Integrin alpha-V/beta-5; experiment: Inhibition of integrin alphaVbeta5 receptor-mediated adhesion of human A2780 cells to vitronectin after 1 hr by toluidine blue staining; format: cell-based
# Outline: (§2)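 Wells were coated 2 h at room temperature with human vitronectin and blocked 1 h with 1% BSA. Tumor cells in serum-free medium with 1% BSA were plated with compounds at 0.1 to 100 and incubated 1 h. Cells were washed with PBS, fixed 10 min in 4% paraformaldehyde and stained 10 min with 1% toluidine blue.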
# Target sequence in this assay (P06756 31-889 limits assumed): as the sequence (P06756 31-889 limits assumed) above
# Target sequence in this assay (P06756 891-1048 limits assumed): as the sequence (P06756 891-1048 limits assumed) above
# Target sequence in this assay (P18084 24-799 limits assumed): as the sequence (P18084 24-799 limits assumed) above
# A2780 [4] = experiment: Cytotoxicity against human A2780 cells after 72 hrs by sulforhodamine B assay; format: functional, cell-based; conditions: A2780, 72 h; outline: as §1
# [5] = Chemical stability assessed as half life at 100 uM at pH 5 by HPLC analysis; format: physicochemical; conditions: buffer
# Outline: (§3)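 Compounds were dissolved in DMSO and diluted to 100 (final, 1% DMSO) in phosphate buffer for pH 7.4 or acetate buffer for pH 5.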
# [6] = Chemical stability assessed as half life at 100 uM at pH 7.4 by HPLC analysis; format: physicochemical; conditions: buffer; outline: as §3
# Integrin alpha-V/beta-5 [7] = target: T2, Integrin alpha-V/beta-5; experiment: Binding affinity to integrin alphaVbeta5 receptor in human A498 cells; format: cell-based
# Integrin alpha-V/beta-3 [8] = target: T1, Integrin alpha-V/beta-3; experiment: Binding affinity to integrin alphaVbeta3 receptor in human A498 cells; format: cell-based
# A498 [9] = experiment: Cytotoxicity against human A498 cells after 72 hrs by sulforhodamine B assay; format: functional, cell-based; conditions: A498, 72 h; outline: as §1
# Integrin alpha-V/beta-5 [10] = target: T2, Integrin alpha-V/beta-5; experiment: Binding affinity to integrin alphaVbeta5 receptor in human A2780 cells; format: cell-based
# Integrin alpha-V [11] = target: T3, Integrin alpha-V (Homo sapiens, UniProt P06756); experiment: Binding affinity to integrin alphaV receptor in human PC3 cells; format: cell-based; conditions: PC-3
# Outline: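 Tumor cells in serum-free medium with 1% BSA were plated for 1 h on wells precoated with 5 µg/ml human vitronectin and blocked with 1% BSA. Compounds were tested at 0.1–100 µM. Adherent cells were fixed with 4% paraformaldehyde, stained with 1% toluidine blue, solubilized in 1% SDS and read by absorbance. IC50 ± SD from curve fitting.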
# A2780 [12] = experiment: Antitumor activity against human A2780 cells xenografted in nude mouse assessed as tumor volume inhibition at 48 mg/kg, ip administered as single dose every fourth day for four times measured after 16 days of tumor implantation relative to control; format: functional; conditions: 384 h, route intraperitoneal
# Outline: (§4)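 Nude mice bearing A2780 human ovarian carcinoma xenografts were dosed from day 2 after tumor injection, either ip every fourth day ×4 or sc daily ×5, at 10 mL/kg. Tumor volume was calculated from the shortest and longest diameters on day 16 or 17. TVI% is relative to vehicle-treated controls (mean ± SE, Mann–Whitney). Body weight was monitored for toxicity.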
# Mus musculus [13] = experiment: Metabolic stability in nude mouse xenografted with human A2780 cells assessed as release of free namitecan in blood at 48 mg/kg, ip administered as single dose every fourth day for four times; format: ADME, organism-based; parameters: dose 48 mg/kg, route intraperitoneal; conditions: in vivo
# A498 [14] = experiment: Cellular uptake in human A498 cells at IC50 after 48 hrs by HPLC-FL analysis; format: ADME, cell-based; conditions: a498, 48 h
# Outline: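 A-498 cells (6.2×10^5 per dish) were treated 24 h after seeding and sampled at 5, 24, 48 and 72 h. Cells were PBS-washed, scraped and pelleted, then lysed by five freeze-thaw cycles. Lysates were extracted with methanol/acetonitrile (1:1) and analyzed by isocratic HPLC with fluorescence detection. Lysate protein was measured by Bradford assay.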
# A2780 [15] = experiment: Antitumor activity against human A2780 cells xenografted in nude mouse assessed as tumor volume inhibition at 48 mg/kg, sc QD for 5 days measured after 17 days of tumor implantation relative to control; format: functional; conditions: route subcutaneous; outline: as §4
# Mus musculus [16] = experiment: Metabolic stability in nude mouse xenografted with human A2780 cells assessed as release of free namitecan in blood at 48 mg/kg, sc QD for 5 days; format: ADME, organism-based; parameters: dose 48 mg/kg, route subcutaneous; conditions: in vivo, 120 h
# Integrin alpha-V/beta-3 [17] = target: T1, Integrin alpha-V/beta-3; experiment: Inhibition of integrin alphaVbeta3 receptor-mediated adhesion of human A498 cells to vitronectin after 1 hr by toluidine blue staining; format: cell-based; outline: as §2
# Target sequence in this assay (P05106 27-788 limits assumed): as the sequence (P05106 27-788 limits assumed) above
# Target sequence in this assay (P06756 31-889 limits assumed): as the sequence (P06756 31-889 limits assumed) above
# Target sequence in this assay (P06756 891-1048 limits assumed): as the sequence (P06756 891-1048 limits assumed) above
# Integrin alpha-V/beta-5 [18] = target: T2, Integrin alpha-V/beta-5; experiment: Inhibition of integrin alphaVbeta5 receptor-mediated adhesion of human A498 cells to vitronectin after 1 hr by toluidine blue staining; format: cell-based; outline: as §2
# Target sequence in this assay (P06756 31-889 limits assumed): as the sequence (P06756 31-889 limits assumed) above
# Target sequence in this assay (P06756 891-1048 limits assumed): as the sequence (P06756 891-1048 limits assumed) above
# Target sequence in this assay (P18084 24-799 limits assumed): as the sequence (P18084 24-799 limits assumed) above
# Mus musculus [19] = experiment: AUC (0 to infinity) in nude mouse xenografted with human A2780 cells at 0.42 mg/kg, sc QD for 5 days; format: ADME, organism-based; parameters: time infinity, dose 0.42 mg/kg, route subcutaneous; conditions: in vivo, 120 h
# Integrin alpha-V [20] = target: T3, Integrin alpha-V; experiment: Inhibition of integrin alphaV receptor-mediated adhesion of human PC3 cells to vitronectin after 1 hr by toluidine blue staining; format: cell-based; conditions: pc-3; outline: as §2
# A2780 [21] = experiment: Antitumor activity against human A2780 cells xenografted in nude mouse assessed as tumor volume inhibition at 16.3 mg/kg, sc QD for 5 days; format: functional, organism-based; parameters: dose 16.3 mg/kg; outline: as §4
# A498 [22] = experiment: Cellular uptake in human A498 cells at 0.064 uM after 5 hrs by HPLC-FL analysis; format: ADME, cell-based; conditions: a498, 5 h
# Outline: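 A-498 cells (6.2 × 10⁵) were seeded in dishes and dosed 24 h later, then sampled at 5, 24, 48 and 72 h. Cells were PBS-washed, scraped, pelleted, lysed by five freeze–thaw cycles, and extracted with methanol/acetonitrile (1:1). Culture medium was extracted the same way. Analysis was by isocratic HPLC-FL (30% CH₃CN / 70% 0.1 M AcOH with 0.1% TEA, pH about 3.5), and lysate protein was measured by Bradford assay.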
# A2780 [23] = experiment: Antitumor activity against human A2780 cells xenografted in nude mouse assessed as tumor volume inhibition at 0.42 mg/kg, sc QD for 5 days measured after 17 days of tumor implantation relative to control; format: functional; conditions: route subcutaneous; outline: as §4
# Mus musculus [24] = experiment: AUC (0 to infinity) in nude mouse xenografted with human A2780 cells at 48 mg/kg, ip administered as single dose every fourth day for four times; format: ADME, organism-based; parameters: time infinity, dose 48 mg/kg, route intraperitoneal; conditions: in vivo
# Mus musculus [25] = experiment: AUC (0 to infinity) in nude mouse xenografted with human A2780 cells at 48 mg/kg, sc QD for 5 days; format: ADME, organism-based; parameters: time infinity, dose 48 mg/kg, route subcutaneous; conditions: in vivo, 120 h
# T3 sequence (P06756 31-889 limits assumed): as the sequence (P06756 31-889 limits assumed) above
# T3 sequence (P06756 891-1048 limits assumed): as the sequence (P06756 891-1048 limits assumed) above
SMILES,IC50 (Integrin alpha-V/beta-3 [1]; read-out: IC50) [µM],IC50 (PC-3) [µM],IC50 (Integrin alpha-V/beta-5 [2]) [µM],IC50 (Integrin alpha-V/beta-5 [3]) [µM],IC50 (A2780 [4]) [µM],IC50 (A498 [9]) [µM],IC50 (Integrin alpha-V/beta-3 [17]) [µM],IC50 (Integrin alpha-V/beta-5 [18]) [µM],also measured
CC[C@@]1(O)C(=O)OCc2c1cc1n(c2=O)Cc2c-1nc1ccccc1c2/C=N/NC(=O)COCCOCCOCC(=O)NCc1ccc(C[C@@H]2NC(=O)[C@@H](Cc3ccccc3)NC(=O)[C@H](CC(=O)O)NC(=O)CNC(=O)[C@H](CCCNC(=N)N)NC2=O)cc1,0.0117,0.22,0.0599,6.7,0.09,–,–,–,half-life at 100 µM [5]: 25 h; half-life at 100 µM [6]: 6 h
N=C(N)NCCC[C@@H]1NC(=O)[C@H](CCCC(=O)O)NC(=O)[C@@H](Cc2ccccc2)NC(=O)[C@H](CC(=O)O)NC(=O)CNC1=O,–,> 1000,–,–,> 1000,> 1000,–,–,Activity (Integrin alpha-V/beta-5 [7]): Dose-dependent effect; Activity (Integrin alpha-V/beta-3 [8]): Dose-dependent effect; Activity (Integrin alpha-V/beta-5 [10]): Dose-dependent effect; Activity (Integrin alpha-V [11]): Dose-dependent effect
CC[C@@]1(O)C(=O)OCc2c1cc1n(c2=O)Cc2c-1nc1ccccc1c2/C=N/OCCNC(=O)COCCOCCOCC(=O)NCc1ccc(C[C@@H]2NC(=O)[C@@H](Cc3ccccc3)NC(=O)[C@H](CC(=O)O)NC(=O)CNC(=O)[C@H](CCCN=C(N)N)NC2=O)cc1,0.0125,27,0.0065,1.8,0.18,0.74,3.1,3.1,inhibition in vivo at 48 mg/kg (A2780 [12]): 43%; Activity (Mus musculus [13]): 2.5%; Drug uptake (A498 [14]): Active; inhibition in vivo at 48 mg/kg (A2780 [15]): 37%; Activity (Mus musculus [16]): 2.5%
N=C(N)NCCC[C@@H]1NC(=O)[C@H](c2ccc(CNC(=O)CCC(=O)O)cc2)NC(=O)[C@@H](Cc2ccccc2)NC(=O)[C@H](CC(=O)O)NC(=O)CNC1=O,0.0376,> 1000,0.0051,9.5,> 1000,> 1000,34,34,Activity (Integrin alpha-V/beta-5 [7]): Dose-dependent effect; Activity (Integrin alpha-V/beta-3 [8]): Dose-dependent effect; Activity (Integrin alpha-V/beta-5 [10]): Dose-dependent effect; Activity (Integrin alpha-V [11]): Dose-dependent effect
CC[C@@]1(O)C(=O)OCc2c1cc1n(c2=O)Cc2c-1nc1ccccc1c2/C=N\OCCN,–,0.36,–,–,0.0049,0.064,–,–,IC50 (Integrin alpha-V/beta-3 [1]): Not Active; AUC (Mus musculus [19]): 2 µg/h/mL; IC50 (Integrin alpha-V [20]): Not Active; inhibition (A2780 [21]): Toxic; Drug uptake (A498 [22]): Active; inhibition in vivo at 0.42 mg/kg (A2780 [23]): 43%
CC[C@@]1(O)C(=O)OCc2c1cc1n(c2=O)Cc2c-1nc1ccccc1c2CCC=O,–,0.12,–,–,0.015,–,–,–,–
N=C(N)NCCC[C@@H]1NC(=O)[C@H](c2ccc(CNC(=O)COCCOCCOCC(=O)O)cc2)NC(=O)[C@@H](Cc2ccccc2)NC(=O)[C@H](CC(=O)O)NC(=O)CNC1=O,0.004,> 1000,0.00035,12.3,> 1000,> 1000,10.7,10.7,Activity (Integrin alpha-V/beta-5 [7]): Dose-dependent effect; Activity (Integrin alpha-V/beta-3 [8]): Dose-dependent effect; Activity (Integrin alpha-V/beta-5 [10]): Dose-dependent effect; Activity (Integrin alpha-V [11]): Dose-dependent effect
CC[C@@]1(O)C(=O)OCc2c1cc1n(c2=O)Cc2c-1nc1ccccc1c2/C=N/OCCNC(=O)CCC(=O)NCc1ccc(C[C@@H]2NC(=O)[C@@H](Cc3ccccc3)NC(=O)[C@H](CC(=O)O)NC(=O)CNC(=O)[C@H](CCCNC(=N)N)NC2=O)cc1,0.00727,4.7,0.00839,–,0.16,4.3,5.4,5.4,–
CC[C@@]1(O)C(=O)OCc2c1cc1n(c2=O)Cc2c-1nc1ccccc1c2C=O,–,0.13,–,–,0.003,–,–,–,–
CC[C@@]1(O)C(=O)OCc2c1cc1n(c2=O)Cc2c-1nc1ccccc1c2CC/C=N/NC(=O)COCCOCCOCC(=O)NCc1ccc(C[C@@H]2NC(=O)[C@@H](Cc3ccccc3)NC(=O)[C@H](CC(=O)O)NC(=O)CNC(=O)[C@H](CCCNC(=N)N)NC2=O)cc1,0.00601,0.42,0.0229,12.9,0.017,–,–,–,half-life at 100 µM [5]: < 0.0333 h; half-life at 100 µM [6]: 5.8 h
N=C(N)NCCC[C@@H]1NC(=O)[C@H](c2ccc(CNC(=O)COCCOCCOCC(=O)NN)cc2)NC(=O)[C@@H](Cc2ccccc2)NC(=O)[C@H](CC(=O)O)NC(=O)CNC1=O,0.0038,> 1000,0.00065,11.8,> 1000,–,–,–,–
CC[C@@]1(O)C(=O)OCc2c1cc1n(c2=O)Cc2c-1nc1ccccc1c2/C=N\OCCNC(=O)CCC[C@@H]1NC(=O)[C@@H](Cc2ccccc2)NC(=O)[C@H](CC(=O)O)NC(=O)CNC(=O)[C@H](CCCNC(=N)N)NC1=O,–,15,–,3.1,0.4,3.2,3.7,3.7,AUC (Mus musculus [24]): 82 µg/h/mL; AUC (Mus musculus [25]): 82 µg/h/mL; Drug uptake (A498 [14]): Active
